Series [1] in a line: Cytotoxicity against human 2008/P cells after 5 days by MTS assay. The note with it: 120 h. In kind it is cell-based. In general terms: Formazan colour is commonly taken as a measure of viable cells.
Series [2] is described as follows: Cytotoxicity against human 2008/MRP1 cells at 0.5 uM by MTS assay. The following applies: 2008/mrp1, 0.5 µM. In kind it is cell-based.
Series [3] in a line: Cytotoxicity against human 2008/MRP1 cells after 5 days by MTS assay. In kind it is cell-based. The note with it: 2008/MRP1, 120 h.
A short description of series [4]: Cytotoxicity against human 2008/P cells at 0.5 uM after 5 days by MTS assay. The note with it: 120 h. In kind it is cell-based.
The species named for series [5] is Homo sapiens. Kind of series: Increase in doxorubicin accumulation in doxorubicin-co-incubated human 2008/P cells at 3 uM after 120 mins by spectrofluorimetry. In kind it is functional. The essentials: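 5 × 10^5 cells of the parental ovarian line incubated 120 min at 37 °C with 20 μM doxorubicin plus 3 μM modulator, 0.3% DMSO as vehicle control. Cells washed twice with cold PBS pH 7.4 and lysed in 0.75 M HCl/0.2% Triton X-100 in isopropanol, then 20 min at 37 °C. Supernatant fluorescence read at ex 460/em 610 nm. Duplicate, three repeats, mean ± SEM.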

The target in series [6] is T1, Multidrug resistance-associated protein 1 (Homo sapiens, UniProt P33527). Kind of series: Reversal of MRP1-mediated doxorubicin resistance in human 2008/MRP1 cells assessed as ratio of doxorubicin IC50 to doxorubicin IC50 in presence of compound at 0.5 uM. In kind it is cell-based. The note with it: 2008/mrp1, 0.5 µM.
T1 sequence (P33527 whole entry): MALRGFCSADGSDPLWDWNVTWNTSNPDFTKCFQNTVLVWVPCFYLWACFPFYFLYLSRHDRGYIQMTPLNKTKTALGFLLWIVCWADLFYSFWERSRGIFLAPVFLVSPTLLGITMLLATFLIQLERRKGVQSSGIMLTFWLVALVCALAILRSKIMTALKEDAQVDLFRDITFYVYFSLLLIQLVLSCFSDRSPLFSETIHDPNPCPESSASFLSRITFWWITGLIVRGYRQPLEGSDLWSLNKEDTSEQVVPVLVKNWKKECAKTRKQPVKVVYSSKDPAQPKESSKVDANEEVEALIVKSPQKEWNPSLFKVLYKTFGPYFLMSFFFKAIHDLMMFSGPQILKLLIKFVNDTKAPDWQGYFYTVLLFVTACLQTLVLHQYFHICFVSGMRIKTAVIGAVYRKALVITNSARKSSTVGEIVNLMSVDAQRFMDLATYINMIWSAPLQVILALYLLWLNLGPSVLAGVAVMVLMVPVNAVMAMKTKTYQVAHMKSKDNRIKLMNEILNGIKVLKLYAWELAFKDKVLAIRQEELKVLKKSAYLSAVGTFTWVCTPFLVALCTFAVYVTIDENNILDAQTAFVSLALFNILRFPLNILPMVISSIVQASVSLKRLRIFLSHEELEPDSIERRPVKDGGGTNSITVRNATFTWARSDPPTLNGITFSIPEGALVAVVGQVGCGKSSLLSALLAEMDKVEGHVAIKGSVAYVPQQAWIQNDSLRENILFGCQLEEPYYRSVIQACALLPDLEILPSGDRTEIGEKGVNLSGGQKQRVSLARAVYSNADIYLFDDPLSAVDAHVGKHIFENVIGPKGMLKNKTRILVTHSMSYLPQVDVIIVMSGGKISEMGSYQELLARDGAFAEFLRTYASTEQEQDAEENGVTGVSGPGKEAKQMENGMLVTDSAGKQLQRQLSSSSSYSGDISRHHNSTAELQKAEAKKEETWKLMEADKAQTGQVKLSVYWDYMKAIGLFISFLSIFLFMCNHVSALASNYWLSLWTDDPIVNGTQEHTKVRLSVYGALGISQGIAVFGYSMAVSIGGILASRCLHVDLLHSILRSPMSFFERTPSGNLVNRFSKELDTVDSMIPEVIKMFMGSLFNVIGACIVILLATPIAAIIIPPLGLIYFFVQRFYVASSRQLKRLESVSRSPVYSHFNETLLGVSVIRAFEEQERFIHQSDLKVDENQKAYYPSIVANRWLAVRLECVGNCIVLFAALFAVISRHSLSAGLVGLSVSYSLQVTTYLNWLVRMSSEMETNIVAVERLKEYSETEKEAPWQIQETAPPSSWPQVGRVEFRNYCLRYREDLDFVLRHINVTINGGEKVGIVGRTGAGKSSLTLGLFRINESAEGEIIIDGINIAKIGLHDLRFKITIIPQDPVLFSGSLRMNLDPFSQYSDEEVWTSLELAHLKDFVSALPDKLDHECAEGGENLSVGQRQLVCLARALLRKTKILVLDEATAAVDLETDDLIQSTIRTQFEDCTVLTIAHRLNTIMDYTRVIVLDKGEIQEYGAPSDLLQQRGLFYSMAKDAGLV
In series [7] the target is T1, Multidrug resistance-associated protein 1. Kind of series: Reversal of MRP1-mediated doxorubicin resistance in doxorubicin co-incubated human 2008/MRP1 cells assessed as increase in doxorubicin accumulation at 3 uM after 120 mins by spectrofluorimetry relative to control. In kind it is cell-based. The note with it: 2008/mrp1, 2 h.
For series [8] the target is unchanged. The series can be described thus: Reversal of MRP1-mediated doxorubicin resistance in doxorubicin co-incubated human 2008/MRP1 cells assessed as effect on doxorubicin accumulation at […] after 120 mins by spectrofluorimetry. In kind it is cell-based. The following applies: 2008/mrp1, 2 h.
The target of series [9] is ATP-binding cassette sub-family C member 2 (Homo sapiens, UniProt Q92887). Kind of series: Inhibition of MRP2.
Chain of ATP-binding cassette sub-family C member 2 (Q92887 whole entry): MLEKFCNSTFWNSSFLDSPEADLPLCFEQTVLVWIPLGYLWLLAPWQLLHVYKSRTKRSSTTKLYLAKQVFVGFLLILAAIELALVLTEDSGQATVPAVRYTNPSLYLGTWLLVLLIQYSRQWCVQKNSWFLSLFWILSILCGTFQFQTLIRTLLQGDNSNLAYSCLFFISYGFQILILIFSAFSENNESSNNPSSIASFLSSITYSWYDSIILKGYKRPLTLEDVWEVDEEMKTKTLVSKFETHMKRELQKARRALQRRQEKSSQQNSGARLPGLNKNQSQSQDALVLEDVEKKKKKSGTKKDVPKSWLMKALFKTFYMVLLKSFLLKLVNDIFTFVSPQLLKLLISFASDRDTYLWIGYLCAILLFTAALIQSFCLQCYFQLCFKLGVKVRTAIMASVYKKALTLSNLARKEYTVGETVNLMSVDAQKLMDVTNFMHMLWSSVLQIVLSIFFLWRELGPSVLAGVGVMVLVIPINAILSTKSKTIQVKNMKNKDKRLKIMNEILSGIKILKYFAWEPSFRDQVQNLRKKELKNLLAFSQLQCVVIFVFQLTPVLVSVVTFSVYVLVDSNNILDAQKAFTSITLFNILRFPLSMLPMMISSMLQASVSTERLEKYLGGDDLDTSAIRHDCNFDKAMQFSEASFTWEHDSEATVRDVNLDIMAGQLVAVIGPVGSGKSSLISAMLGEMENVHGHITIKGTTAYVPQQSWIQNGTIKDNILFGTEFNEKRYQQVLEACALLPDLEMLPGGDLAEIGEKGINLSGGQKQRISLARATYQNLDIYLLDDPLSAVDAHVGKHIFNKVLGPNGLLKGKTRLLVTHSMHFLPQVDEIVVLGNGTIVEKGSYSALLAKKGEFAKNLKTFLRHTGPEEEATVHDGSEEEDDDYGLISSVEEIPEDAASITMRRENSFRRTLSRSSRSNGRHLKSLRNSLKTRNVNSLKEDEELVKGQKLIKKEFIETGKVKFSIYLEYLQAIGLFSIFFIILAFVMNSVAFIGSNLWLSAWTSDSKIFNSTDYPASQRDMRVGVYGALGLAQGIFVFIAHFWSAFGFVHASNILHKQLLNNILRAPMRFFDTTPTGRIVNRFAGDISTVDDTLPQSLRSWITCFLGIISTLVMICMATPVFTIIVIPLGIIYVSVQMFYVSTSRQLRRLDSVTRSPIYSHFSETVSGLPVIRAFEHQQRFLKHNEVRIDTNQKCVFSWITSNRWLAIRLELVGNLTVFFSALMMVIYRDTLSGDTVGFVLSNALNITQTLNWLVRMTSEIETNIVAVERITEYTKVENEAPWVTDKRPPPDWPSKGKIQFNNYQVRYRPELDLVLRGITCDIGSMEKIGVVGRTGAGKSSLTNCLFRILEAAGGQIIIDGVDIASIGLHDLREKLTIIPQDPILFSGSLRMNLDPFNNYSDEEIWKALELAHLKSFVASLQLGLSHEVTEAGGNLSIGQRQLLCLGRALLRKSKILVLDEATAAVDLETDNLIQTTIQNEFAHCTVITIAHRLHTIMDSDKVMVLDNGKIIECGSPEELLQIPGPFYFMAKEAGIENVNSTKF
Series [10] has as its system Mus musculus. Kind of series: Potentiation of vincristine-efficacy in nude mouse model assessed as regression of tumor volume at 8 mg/kg in presence of 0.5 mg/kg vincristine. In kind it is functional.
A short description of series [11]: Selectivity ratio of IC50 for human 2008/MRP1 cells to IC50 for human 2008/P cells. In kind it is functional. In short, it runs like this: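 Ratio of doxorubicin or etoposide IC50 in the MRP1 transfectant to IC50 in the parental line. Both IC50 values come from the 5-day MTS proliferation assay without modulator.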
Series [12] in a line: Anticancer activity against human 2008/P cells after 5 days by MTS assay. In kind it is functional, cell-based. The following applies: 120 h.
Series [13] in a line: Anticancer activity against human 2008/MRP1 cells after 5 days by MTS assay. In kind it is functional, cell-based. The following applies: 2008/MRP1, 120 h.

Molecules are shown by their SMILES. Activity calls are given as the source filed them. The rule behind the calls is not given here. Some results are limits rather than exact numbers.

The IC50 is the concentration needed to halve the response being measured. A higher IC50 goes with lower potency. In the case of `Cc1ccc2c(=O)cc(-c3ccc(OCCOCCOCCOCCOc4ccc(-c5cc(=O)c6ccc(C)cc6o5)cc4)cc3)oc2c1`, the concentration for half-maximal inhibition (IC50) in series [1] and in series [3] was > 100 µM in each case. Besides, the Activity entry in series [2] and in series [4] was “Non-toxic” in each case.

Turning to `Cc1c(-c2ccc(OCCOCCOCCOCCOCCOCCOc3ccc(-c4oc5ccccc5c(=O)c4C)cc3)cc2)oc2ccccc2c1=O`, the Activity result in series [2] and in [4] was “Non-toxic” in each case.

In the case of `COc1ccc(CCN(C)CCCC(C#N)(c2ccc(OC)c(OC)c2)C(C)C)cc1OC` (centres undefined), the outcome in series [5] was inactive.

Turning to `CCc1ccc2oc(-c3ccc(OCCOCCOCCOCCOCCOCCOc4ccc(-c5cc(=O)c6cc(CC)ccc6o5)cc4)cc3)cc(=O)c2c1`, the IC50 in series [1] was > 96 µM; in [3] it was 76.2 µM. Further, the Activity entry in series [2] and in series [4] was “Non-toxic” in each case.

As for `O=c1cc(-c2ccc(OCCOCCOCCOCCOCCOCCOc3ccc(-c4cc(=O)c5ccccc5o4)cc3)cc2)oc2ccccc12`, the figures for the IC50 in [1] and in [3] were 3.7 µM and 2.8 µM, respectively. Moreover, the Activity result in series [2] is “Non-toxic”; in [4] it was “Non-toxic”; in series [6], 7.8.

As for `CCCN(CCC)S(=O)(=O)c1ccc(C(=O)O)cc1` [PROBENECID], the outcome in [5] was inactive. Further, the Activity entry in series [7] and in series [8] was “Not Active” throughout.

With `O=c1c(O)c(-c2cc(O)c(O)c(O)c2)oc2cc(O)cc(O)c12` [MYRICETIN], in [9], the IC50 was found to be 22 µM.

On to `O=c1cc(-c2ccc(OCCOCCOCCOCCOCCOCCOCCOc3ccc(-c4cc(=O)c5ccccc5o4)cc3)cc2)oc2ccccc12`, for which the Activity entry in [2] and in [4] was “Non-toxic” each time.

As for `Cc1ccc2oc(-c3ccc(OCCOCCOCCOCCOCCOCCOc4ccc(-c5cc(=O)c6cc(C)ccc6o5)cc4)cc3)cc(=O)c2c1`, the IC50 in [1] and in series [3] was > 100 µM each time. Further, the Activity result in series [2] and in series [4] was “Non-toxic” each time.

In the case of `O=c1cc(-c2ccc(OCCOCCOCCOCCOc3ccc(-c4cc(=O)c5c(O)cc(O)cc5o4)cc3)cc2)oc2cc(O)cc(O)c12`, the IC50 in series [1] and in [3] was > 100 µM in each case.

Turning to `Cc1ccc2oc(-c3ccc(OCCOCCOCCOCCOCCOc4ccc(-c5cc(=O)c6cc(C)ccc6o5)cc4)cc3)cc(=O)c2c1`, the IC50 in series [1] and in series [3] was > 100 µM each time. Moreover, in series [5], the result was Active. In addition, the Activity result in series [2] and in series [4] was “Non-toxic” each time.

With `Cc1ccc2c(=O)cc(-c3ccc(OCCOCCOCCOCCOCCOc4ccc(-c5cc(=O)c6ccc(C)cc6o5)cc4)cc3)oc2c1`, the half-maximal inhibitory concentration (IC50) came to 60.6 µM in series [1] and 53.3 µM in series [3]. Moreover, the Activity entry in series [2] and in [4] was “Non-toxic” each time.

Take `CCc1ccc2oc(-c3ccc(OCCOCCOCCOCCOc4ccc(-c5cc(=O)c6cc(CC)ccc6o5)cc4)cc3)cc(=O)c2c1`: the concentration for half-maximal inhibition (IC50) in series [1] is 77.7 µM; in series [3], 69.5 µM. Also, the Activity result in [2] and in [4] was “Non-toxic” in each case.

In the case of `O=c1cc(-c2ccc(OCCOCCOCCOCCOCCOCCOCCOCCOCCOCCOCCOCCOCCOc3ccc(-c4cc(=O)c5ccccc5o4)cc3)cc2)oc2ccccc12`, the Activity result in series [2] and in series [4] was “Non-toxic” each time.

As for `CN(C)C(=O)CCSC(SCCC(=O)O)c1cccc(/C=C/c2ccc3ccc(Cl)cc3n2)c1` (centres undefined), the result in series [5] was inactive.

Consider `O=c1cc(-c2ccc(OCCOCCOCCOCCOCCOc3ccc(-c4cc(=O)c5ccc(F)cc5o4)cc3)cc2)oc2cc(F)ccc12`, for which the values for the half-maximal inhibitory concentration (IC50) in series [1] and in [3] were 17.5 µM and 8.9 µM, respectively. Moreover, the Activity entry in [2] and in [4] was “Non-toxic” throughout.

For `O=c1cc(-c2ccc(OCCOCCOCCOc3ccc(-c4cc(=O)c5c(O)cc(O)cc5o4)cc3)cc2)oc2cc(O)cc(O)c12`, the IC50 in series [1] and in series [3] was > 100 µM each time.

As for `O=c1cc(-c2ccc(OCCOCCOCCOCCOCCOCCOCCOCCOc3ccc(-c4cc(=O)c5ccccc5o4)cc3)cc2)oc2ccccc12`, the Activity result in series [2] and in [4] was “Non-toxic” in each case.

As for `Cc1ccc2c(=O)cc(-c3ccc(OCCOCCOCCOCCOCCOCCOc4ccc(-c5cc(=O)c6ccc(C)cc6o5)cc4)cc3)oc2c1`, the IC50 in series [1] came to 6.1 µM; in series [3], 10.2 µM. Also, the Activity entry in [2] and in series [4] was “Non-toxic” in each case.

For the compound `O=c1cc(-c2ccc(OCCOCCOCCOCCOCCOCCOc3ccc(-c4cc(=O)c5ccc(F)cc5o4)cc3)cc2)oc2cc(F)ccc12`, the half-inhibitory concentration (IC50) is 4.4 µM in series [1] and 5.2 µM in series [3]. The Activity entry in series [2] and in [4] was “Non-toxic” in each case.

`O=c1cc(-c2ccc(OCCOCCOCCOCCOCCOCCOCCOc3ccc(-c4cc(=O)c5c(O)cc(O)cc5o4)cc3)cc2)oc2cc(O)cc(O)c12`: the Activity in series [6] was 1.5.

Take `Cc1onc2c1c(=O)n([C@H]1CCC[C@@H](CNC(=O)c3ccccc3)C1)c1cccc(Cl)c21`: in series [10], the Activity turned out to be 63%.

Regarding `CCc1ccc2oc(-c3ccc(OCCOCCOCCOCCOCCOc4ccc(-c5cc(=O)c6cc(CC)ccc6o5)cc4)cc3)cc(=O)c2c1`, the values for the half-inhibitory concentration (IC50) in series [1] and in series [3] were 62.6 µM and 46.1 µM, respectively. In addition, the Activity result in series [2] and in series [4] was “Non-toxic” in each case.

With `Cc1c(-c2ccc(OCCOCCOCCOCCOCCOc3ccc(-c4oc5ccccc5c(=O)c4C)cc3)cc2)oc2ccccc2c1=O`, the Activity result in [2] and in series [4] was “Non-toxic” throughout.

As to `O=c1cc(-c2ccc(OCCOCCOCCOCCOc3ccc(-c4cc(=O)c5ccccc5o4)cc3)cc2)oc2ccccc12`, the IC50 in [1] is > 100 µM; in series [3] it was > 93 µM.

In the case of `O=c1cc(-c2ccc(OCCOCCOCCOCCOCCOCCOCCOCCOCCOc3ccc(-c4cc(=O)c5ccccc5o4)cc3)cc2)oc2ccccc12`, the Activity result in series [2] and in [4] was “Non-toxic” each time.

In the case of `Cc1ccc2oc(-c3ccc(OCCOCCOCCOCCOc4ccc(-c5cc(=O)c6cc(C)ccc6o5)cc4)cc3)cc(=O)c2c1`, the figures for the IC50 in [1] and in [3] were > 100 µM and > 77 µM, respectively. Further, the Activity result in series [2] and in [4] was “Non-toxic” in each case.

In the case of `COc1cccc2c1C(=O)c1c(O)c3c(c(O)c1C2=O)C[C@@](O)(C(=O)CO)C[C@@H]3O[C@H]1C[C@H](N)[C@H](O)[C@H](C)O1` [DOXORUBICIN], in series [11], the “Ratio IC50” value is reported as 9.2. Also, the IC50 was 63 nM in [12] and 577 nM in [13].
